IDH1 mut inh = inhibitors of IDH1 R132H reductase, primary screen, biochemical, plate reader, single point; Isocitrate dehydrogenase [NADP] cytoplasmic (Homo sapiens), O75874; diaphorase/resazurin fluorescence, 60 min; inhibition, % at 10 µM; hit rate 0.18% among 70,000; AID 624101, 2012; in the data active = inhibition above about 34%
Target sequence (O75874 whole entry R132H): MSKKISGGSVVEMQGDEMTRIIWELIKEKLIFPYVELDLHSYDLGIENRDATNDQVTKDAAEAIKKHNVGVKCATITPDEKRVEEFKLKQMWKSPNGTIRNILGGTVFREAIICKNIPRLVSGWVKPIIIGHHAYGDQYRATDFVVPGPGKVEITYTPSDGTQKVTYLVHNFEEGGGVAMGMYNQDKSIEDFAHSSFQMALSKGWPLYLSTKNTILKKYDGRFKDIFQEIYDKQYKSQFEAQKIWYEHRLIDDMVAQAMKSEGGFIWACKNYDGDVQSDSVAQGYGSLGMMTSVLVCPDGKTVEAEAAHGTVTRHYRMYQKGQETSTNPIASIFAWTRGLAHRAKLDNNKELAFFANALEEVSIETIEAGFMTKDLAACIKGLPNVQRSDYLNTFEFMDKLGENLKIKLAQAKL
T cruzi growth-1 = T. cruzi intracellular proliferation inhibitors, primary screen, cell-based, beta-gal Tulahuen parasites, NIH3T3 host, luminescence; inhibition, % at 8.34 µM; T. cruzi beta-gal in NIH3T3, GalScreen luminescence, 90 h; AID 624255, 2012; hit rate 5.9% among 77,000;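 active = mean inhibition above about 93%, with at least 55% of replicates each passing it, limit read from the data, passing the limit was not always enough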
GASC1 inh = inhibitors of GASC-1 (KDM4C) histone demethylase, primary screen, biochemical, single concentration HTS. Lysine-specific demethylase 4C (Homo sapiens), Q9H3R0. GST-KDM4C 2-372, H3K9me3 peptide, LANCE TR-FRET. inhibition, % at 12.5 µM. hit rate 0.15% among 96,000. AID 720574, 2013;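 active = mean replicate inhibition above about 25%, with at least 55% of replicates also reaching it, limit read from the data, passing the limit was not always enough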
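System: N-terminal GST-fused human GASC-1 (KDM4C) fragment, residues 2-372; amount: enzyme final amount 10 nM; incubation: reaction 30 min RT, detection step 1 h RT; medium: HEPES buffer, pH 7.5, plus ascorbate; technique: LANCE TR-FRET, Eu antibody, ULight-streptavidin, EDTA, ex 340 nm, em 618/671 nm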
T cruzi growth-2 = T. cruzi intracellular proliferation inhibitors, confirmation, cell-based, NIH3T3 host, beta-gal parasite, luminescence, cherry-pick | shares compounds with T cruzi growth-1 | T. cruzi beta-gal in NIH3T3, GalScreen luminescence, 90 h | inhibition, % at 8.35 µM | hit rate 72% among 5,600 | AID 651739, 2012;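 active = mean replicate inhibition above about 95% and at least 55% of replicates individually reaching it, limit read from the data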
T cruzi growth-3 = inhibitors of intracellular T. cruzi replication, confirmation, NIH3T3 host cells, beta-gal parasites, cherry-pick, set 2; inhibition, % at 2.09 µM; shares compounds with T cruzi growth-1; T. cruzi beta-gal in NIH3T3, GalScreen luminescence, 90 h; hit rate 21% among 5,600;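 active = mean inhibition above about 95%, with at least 55% of replicates also reaching it, limit read from the data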
NIH3T3 tox = cytotoxicity in mouse NIH/3T3 fibroblasts, confirmation, cytotoxicity control for T. cruzi proliferation inhibitor project, cell-based, cherry-pick, single point; hit rate 14% among 5,600; shares compounds with T cruzi growth-1; NIH/3T3 viability, CellTiter-Glo ATP luminescence, 90 h; cytotoxicity (signal decrease), % at 8.35 µM;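 active = mean signal decrease across replicates above about 35% based on untreated-well scatter, with enough replicates individually passing, limit read from the data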
NIH3T3 tox 2 = NIH/3T3 fibroblast cytotoxicity, confirmation, cytotoxicity control, cell-based, cherry-pick, single point, set 2; shares compounds with T cruzi growth-1; NIH/3T3 viability, CellTiter-Glo ATP luminescence, 90 h; inhibition, % at 24.9 µM; hit rate 56% among 5,600; AID 651744, 2012;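 active = mean loss of cell viability signal at or above a set limit, and enough replicates individually reaching it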
A number is an active result. This excerpt belongs to a sample that is enriched for hits.

How did C[C@@H]1CN([C@@H](C)CO)C(=O)c2cc(NS(=O)(=O)c3ccc(Cl)cc3)ccc2O[C@@H](C)CCCCO[C@@H]1CN(C)S(=O)(=O)c1cccs1 do in these assays?
T cruzi growth-1: inactive; GASC1 inh: inactive

How did C[C@@H]1CCCCO[C@H](CN(C)CC2CCCCC2)[C@H](C)CN([C@@H](C)CO)C(=O)c2cc(NC(=O)c3ccccc3)ccc2O1 do in these assays?
T cruzi growth-1: inactive; GASC1 inh: inactive

How did C[C@H]1CCCCO[C@H](CN(C)S(=O)(=O)c2cccs2)[C@@H](C)CN([C@@H](C)CO)C(=O)c2cc(NS(=O)(=O)c3ccccc3)ccc2O1 do in these assays?
T cruzi growth-1: 105; GASC1 inh: inactive; T cruzi growth-2: 106; T cruzi growth-3: inactive; NIH3T3 tox: inactive; NIH3T3 tox 2: inactive

Results for Cc1ccc(-c2cnc3c(c2)C(=O)N([C@@H](C)CO)C[C@H](C)[C@@H](CN(C)Cc2ccccc2F)O3)cc1 ?
IDH1 mut inh: inactive; T cruzi growth-1: 115; GASC1 inh: inactive; T cruzi growth-2: inactive; T cruzi growth-3: inactive; NIH3T3 tox: inactive; NIH3T3 tox 2: inactive

What do the screens show for `N#C[C@@H]1[C@@H](c2ccc(C#Cc3ccccc3F)cc2)[C@@H](CO)N1C(=O)C1CC1`?
T cruzi growth-1: inactive; GASC1 inh: inactive

Results for N#C[C@H]1[C@@H](c2ccc(C#CC3CCCCC3)cc2)[C@H](CO)N1S(=O)(=O)c1ccccc1 ?
T cruzi growth-1: inactive; GASC1 inh: inactive

Results for COc1ccccc1CNC(=O)C[C@H]1C[C@H]2c3cc(NC(=O)NC4CCCC4)ccc3O[C@H]2[C@H](CO)O1 ?
IDH1 mut inh: inactive; T cruzi growth-1: 109.4; GASC1 inh: inactive; T cruzi growth-2: 107.7; T cruzi growth-3: inactive; NIH3T3 tox: inactive; NIH3T3 tox 2: inactive

Results for Cc1ccccc1OCC(=O)Nc1cccc(-c2nc3ccccc3s2)c1 ?
IDH1 mut inh: inactive

What do the screens show for `C[C@@H]1CCCCO[C@H](CN(C)CC2CCCCC2)[C@H](C)CN([C@H](C)CO)C(=O)c2cc(NC(=O)c3ccccc3)ccc2O1`?
IDH1 mut inh: inactive; T cruzi growth-1: 118; GASC1 inh: inactive; T cruzi growth-2: 114; T cruzi growth-3: inactive; NIH3T3 tox: inactive; NIH3T3 tox 2: 105

What do the screens show for `O=C(CSc1nc(-c2ccccc2)c(-c2ccccc2)[nH]1)Nc1ccc(F)cc1`?
IDH1 mut inh: inactive

Results for CN(C)C(=O)c1cccc(-c2ccc3c(c2)[C@@H]2[C@@H](CCN2C(=O)c2ccc4c(c2)OCO4)[C@@H](CO)N3)c1 ?
T cruzi growth-1: inactive; GASC1 inh: inactive

Results for C[C@@H]1CCCCO[C@@H](CN(C)Cc2ccccc2)[C@H](C)CN([C@@H](C)CO)C(=O)c2cc(NC(=O)c3ccncc3)ccc2O1 ?
T cruzi growth-1: inactive; GASC1 inh: inactive

What do the screens show for `O=S(=O)(Nc1ncccn1)c1ccc(NC(=S)Nc2ccc(Oc3ccccc3)cc2)cc1`?
IDH1 mut inh: inactive

How did O=C(C[C@@H]1CC[C@@H]2[C@H](COC[C@H](O)CN2Cc2ccccc2)O1)N1CCOCC1 do in these assays?
T cruzi growth-1: inactive; GASC1 inh: inactive

Results for COc1ccccc1-c1cc(-c2ccccc2)nc(SCC(N)=O)c1C#N ?
IDH1 mut inh: inactive

What do the screens show for `Cc1cccc(-c2ccc([C@@H]3[C@@H](CO)N4CCCCN(S(=O)(=O)c5cccc(C)c5)C[C@@H]34)cc2)c1`?
T cruzi growth-1: inactive; GASC1 inh: inactive

Results for COc1cccc(S(=O)(=O)N2CCCCN3[C@H](CO)[C@H](c4ccc(-c5cncnc5)cc4)[C@H]3C2)c1 ?
T cruzi growth-1: inactive; GASC1 inh: inactive

Assay outcomes (PubChem BioAssay)
